Results as given in the array DNA melting data of Ke et al. (doi:10.1101/2024.01.08.574731).

Experiments:
[1] = melting temperature; fluorescence melt of hairpins on a sequencing array, two-state fit, raised by 9.35 °C to match UV melts; details: sodium 0.088 M
How it was run: (§1)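 Library hairpins on a sequenced MiSeq flow cell carried annealed Cy3 and quencher oligos, and their Cy3 fluorescence was imaged in 50 mM Na-HEPES pH 8.0 with 25 mM NaCl, in 2.5 °C steps up to 60 °C. Signals were normalised to Cy3 before quenching and to control constructs. Melting temperature and folding enthalpy were obtained from bootstrapped two-state fits, combined by inverse-variance weighting across four replicates, and the fitted temperatures were then raised by 9.35 °C to match UV melts.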

[2] = folding enthalpy; higher = less favourable; fluorescence melt of hairpins on a sequencing array, two-state fit; details: sodium 0.088 M
How it was run: as §1

| Sequence | Tm [1] [°C] | folding enthalpy [2] [kcal/mol] |
| --- | --- | --- |
| GGGACCGGAAACGACCCC (((..((....))..))) | 35.5 | -25.2 |
| GCCCTAGGAAACTAAGGC (((.(((....))).))) | 34 | -21.1 |
| GTGTACGGAAACGCACAC ((((.((....)).)))) | 49.1 | -38.1 |
| GCTGATCGAAAGATTAGC (((.(((....))).))) | 51.9 | -47.2 |
| GCAGAGCGAAAGCGGTGC (((..((....))..))) | 63.5 | -23.7 |
| GGAGGTGGAAACACCCCC ((.((((....)))).)) | 49.1 | -18.7 |
| GCGTCGTACGC ((((...)))) | 65.6 | -18.3 |
| GATCTCTGACGAGATC ((((((....)))))) | 50 | -30.5 |
| GCTCAGCGAAAGCTTGGC ((..(((....)))..)) | 39.7 | -18.8 |
| GTGGGCGGAAACGCCTGC (..((((....))))..) | 47 | -13.2 |
| GAAGGGAAACCTTC (((((....))))) | 42.5 | -20.9 |
| GCGCACGGAAACGCACGC (((..((....))..))) | 42.2 | -31.2 |
| GAGCCCGGAAACAGGCTC (((((.(....).))))) | 51.5 | -39.4 |
| GAACGTGGAAACACGTTC (((((((....))))))) | 66.3 | -31.6 |
| GGGCTAGGAAACCAGCCC (((((.(....).))))) | 54.1 | -44.8 |
| GAATCTGGAAACAGGTTC (((.(((....))).))) | 44 | -31.5 |
| GCTTTGCGAAAGCTCAGC (((..((....))..))) | 44.3 | -14.4 |
| GGAAAGTCGAAAGACTCC (((..(((....)))))) | 33.7 | -15.6 |
| GGTTCCGAAAGGAATACC ((((((....)))..))) | 41.5 | -14.1 |
| GATCAAAAGTTGATC ((((((...)))))) | 39.5 | -26.1 |
| GATCTTTACCAAGATC ((((((....)))))) | 42 | -29.9 |
| GCGTCGCGAAAGCCGCGC (((..((....))..))) | 66 | -29.7 |
| GTACACGAAAGTGGTAC ((((((....))).))) | 47.8 | -17.9 |

| Sequence | Tm [1] [°C] | folding enthalpy [2] [kcal/mol] |
| --- | --- | --- |
| GGTGAAGGAAACCTCACC (((((.(....).))))) | 46.2 | -29.6 |
| GTGTAAGGAAACTTACAC (((((((....))))))) | 54.2 | -42.2 |
| CGGGAGCGGAAACGCCCG (((..(((....)))))) | 53.6 | -21.4 |
| GATCGACGGTCGATC ((((((...)))))) | 51.2 | -43.7 |
| GCGCTCGAAAGAGAACGC ((((((....)))..))) | 50.4 | -30.8 |
| GGACTCGAAAGAGCGTCC ((((((....)))..))) | 32 | -16 |
| GCTGACGAAAGTCTTAGC ((((((....)))..))) | 39.8 | -22.6 |
| CGCACGGAAACGTCCGCG ((((((....)))..))) | 41.2 | -19.1 |
| GTAACCCGAAAGGGGTAC (((.(((....))).))) | 57.6 | -30.9 |
| GTCATCGAAAGATGTGAC ((((((....)))..))) | 35.7 | -13.4 |
| GATCCGCACACGGATC ((((((....)))))) | 59.9 | -44.5 |
| GCGAGAGAAATCTCGC ((((((....)))))) | 66.8 | -32.3 |
| GTCGACGAAAGTCGCGAC ((((((....)))..))) | 57.4 | -12.6 |
| GATCGGTAAACCGATC ((((((....)))))) | 56.2 | -40.7 |
| GCTCGGCGAAAGCGAAGC (((..((....))..))) | 47.2 | -13.1 |
| GAACCTGGAAACAGGTCC (.(((((....))))).) | 40.9 | -15.9 |
| GTAGATGAAAATCTAC ((((((....)))))) | 48.6 | -29.2 |
| GGGGGACGAAAGTCTCCC (((.(((....))).))) | 66 | -34.4 |
| GTGCACGAAAGTGAACAC ((((((....)))..))) | 52 | -15.4 |
| CGTTTCCGGAAACGGACG (((..(((....)))))) | 49.3 | -17.1 |
| GCAGAGCGAAAGCAGTGC (((..((....))..))) | 45.8 | -15.1 |
| GCTTCACGAAAGTGCAGC (((.(((....))).))) | 51.6 | -27.7 |
| GATCTGGAGCAGATC ((((((...)))))) | 45.4 | -28.1 |

| Sequence | Tm [1] [°C] | folding enthalpy [2] [kcal/mol] |
| --- | --- | --- |
| GCAGAAGGAAACCTCTGC (((((.(....).))))) | 45.2 | -28.2 |
| GATCCGCCGTCGGATC ((((((....)))))) | 56.9 | -40.7 |
| GGGTCTGGAAACGGATCC ((.((.(....).)).)) | 41.8 | -33 |
| GATGGCGGAAACGCTGTC ((..(((....)))..)) | 44 | -17.1 |
| GCATGCGAAAGCAATTGC ((((((....)))..))) | 44.1 | -19.5 |
| GTTGAGGGAAACCTCGAC ((.((((....)))).)) | 49.8 | -29.5 |
| GATCTTTCCAAAGATC ((((((....)))))) | 47.3 | -32.9 |
| GCTAACGCGAAAGCGAGC (((..(((....)))))) | 45.2 | -15.2 |
| GCGAGGCGAAAGCCGGGC ((..(((....)))..)) | 65.7 | -20.8 |
| GCTATGCGAAAGCACTGC ((..(((....)))..)) | 36.3 | -15.3 |
| GATCTACGGTAGATC ((((((...)))))) | 41.4 | -37.3 |
| GCCTTCGGAAACGAGGGC (((.(((....))).))) | 56.7 | -33.6 |
| GTGCTCGAAAGAGCCAC ((((((....))).))) | 49 | -11.2 |
| GCACCCGAAAGGGTTGC ((((((....))).))) | 63.3 | -22.5 |
| GTGTAGACGAAAGTCCAC (((..(((....)))))) | 42.8 | -20.6 |
| GAATTTGAAAAAATTC ((((((....)))))) | 38.8 | -26.6 |
| GCAAGCTCGAAAGAGTGC (((..(((....)))))) | 36.9 | -16.9 |
| CGCGTCGGAAACGAGGCG (((.(((....))).))) | 60.9 | -46.5 |
| GGAGGCGAAAGCCAATCC ((((((....)))..))) | 33.6 | -10.4 |
| GCGTGATGACGC ((((....)))) | 52.8 | -25.1 |
| GACCACGAAAGTGGGGTC ((((((....)))..))) | 61.2 | -13.2 |
| GCCAACGGAAACACTGGC ((((..(....)..)))) | 29.1 | -14 |
| GTGAGCGGAAACGTTCAC ((((.((....)).)))) | 52.8 | -41.2 |

| Sequence | Tm [1] [°C] | folding enthalpy [2] [kcal/mol] |
| --- | --- | --- |
| GCCGACGGAAACGTTGGC (((.(((....))).))) | 63.9 | -45.5 |
| GTGGAGGCGAAAGCCCAC (((..(((....)))))) | 52.9 | -17.1 |
| GGAGGAGGAAACTTCTCC ((((.((....)).)))) | 45.2 | -35.9 |
| GTGCACGAAAGTGTCAC ((((((....))).))) | 54.5 | -22.3 |
| GCATCGCGAAAGCTACGC ((.(.((....)).).)) | 32.8 | -8.55 |
| GCAAGGGGAAACCCTCGC ((.((((....)))).)) | 45 | -23.4 |
| GCATGCTCGAAAGAGTGC (((..(((....)))))) | 34.3 | -15.8 |
| GCCCACGAAAGTGGAGGC ((((((....)))..))) | 52.5 | -15.5 |
| GCGAAAGGAAACTTTTGC ((.((((....)))).)) | 45.9 | -32.1 |
| GATCCCGCTTGGGATC ((((((....)))))) | 59.5 | -46.9 |
| GCTGTCGAAAGACTGAGC ((((((....)))..))) | 43 | -18.5 |
| GGCTTCGAAAGAATAGCC ((((((....)))..))) | 45.3 | -27.6 |
| GTGCCAACGAAAGTTCAC (((..(((....)))))) | 36.3 | -4.38 |
| GATCAAAGATTTGATC ((((((....)))))) | 43.6 | -31.8 |
| GGTTCACCGAAAGGTACC (((..(((....)))))) | 32.2 | -11.9 |
| GCGTTTGGAAACAAGCGC (((.(((....))).))) | 54.6 | -45.6 |
| GTTTACGAAAGTATAAC ((((((....))).))) | 32.4 | -12.8 |
| GGACACGGAAACGTGCCC ((.((((....)))).)) | 54.5 | -27.9 |
| GTGCGGGGAAACTCGCAC (((((.(....).))))) | 61.2 | -40.1 |
| GCGTCCGAAAGGAGTCGC ((((((....)))..))) | 49.5 | -22.9 |
| GATCAACGATTTGATC ((((((....)))))) | 39.3 | -24.9 |
| GAACGACGAAAGTCTTC (((.(((....)))))) | 34.8 | -15.3 |
| GGATATACGAAAGTATCC (((..(((....)))))) | 36 | -16.9 |
